In ChEMBL document CHEMBL1152812, “Novel trans-2-aryl-cyclopropylamine analogues as potent and selective dipeptidyl peptidase IV inhibitors” (Bioorg Med Chem, 2009):
Activity calls are given as the source filed them. The rule behind the calls is not given here.

How the values were obtained:
Dipeptidyl peptidase 2 = Dipeptidyl peptidase 2 (Homo sapiens, UniProt Q9UHL4); assay: Inhibition of human DPP2
Homo sapiens [1] = species on record: Homo sapiens; assay: Selectivity for ratio of IC50 for human DPP4 to IC50 for human FAP
hERG (KCNH2) = hERG (KCNH2) (Homo sapiens, UniProt Q12809); assay: Inhibition of human ERG at 10 uM
Procedure, shortened: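 hERG binding; percent inhibition at a test concentration of 10 µM.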

Rattus norvegicus [2] = assay: Inhibition of DPP4 in Wistar rat plasma at 10 mg/kg, po within 30 mins; type: functional; details: 0.5 h
Procedure, shortened: (§1)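 Adult male Wistar rats (n = 4–6/group) given a single oral gavage of 10 mg/kg in 0.5% methyl cellulose. Tail-vein blood (25–50 µl) taken at timed points and plasma kept frozen. Plasma (10 µl) mixed with 150 µM Gly-Pro-AMC in 25 mM Tris-HCl pH 7.4, 140 mM NaCl, 10 mM KCl, 0.1% BSA. Fluorescence read at ex 390/em 460 nm. Activity in U/mL; mean ± SEM.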

Mus musculus [3] = assay: Reduction in glucose excursion in po dosed C57BL/6J lean mouse pretreated for 30 mins before glucose challenge measured after 120 mins by oral glucose tolerance test; type: functional, organism-based
Procedure, shortened: (§2)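 Fasted overnight: adult male C57BL/6 mice (20–25 g, 6–8 weeks old, n = 6/group), grouped by tail-vein glucometer reading. Oral gavage of test agent in distilled water at −30 min (1, 3 or 10 mg/kg), then 3 g/kg oral glucose (400 mg/mL) at 0 min.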

[4] = Oral bioavailability in rat at 10 mg/kg, po; type: ADME, organism-based; details: in vivo
Procedure, shortened: (§3)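 Rat pharmacokinetics after dosing at 5 mg/kg iv and 10 mg/kg po. Parameters derived: plasma clearance, oral Cmax, oral half-life, dose-normalised oral AUC and oral bioavailability (F).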

[5] = Half life in rat at 10 mg/kg, po; type: ADME, organism-based; design: dose 10 mg/kg, route oral; details: in vivo; procedure, shortened: as §3
Mus musculus [6] = assay: Reduction in glucose AUC in C57BL/6J diet-induced obese mouse at 10 mg/kg, po pretreated 30 mins before glucose challenge measured after 120 mins by oral glucose tolerance test relative to control; type: functional; design: scale not given: the % may be the effect or the level left
Procedure, shortened: (§4)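 Male C57BL/6j DIO mice (40–50 g, 27 weeks old, n = 6/group) fasted overnight and grouped by tail-vein glucometer reading. Test agent given by oral gavage in distilled water, then 3 g/kg glucose orally (400 mg/mL in water) 30 min later.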

Mus musculus [7] = assay: Reduction in glucose excursion in C57BL/6J lean mouse at 10 mg/kg, po pretreated 30 mins before glucose challenge measured after 120 mins by oral glucose tolerance test relative to control; type: functional; design: scale not given: the % may be the effect or the level left; procedure, shortened: as §2
[8] = target: T1, Endothelin-converting enzyme 1 (Homo sapiens) (UniProt P42892); assay: Inhibition of ECE-1 at 10 uM
T1 sequence (whole entry): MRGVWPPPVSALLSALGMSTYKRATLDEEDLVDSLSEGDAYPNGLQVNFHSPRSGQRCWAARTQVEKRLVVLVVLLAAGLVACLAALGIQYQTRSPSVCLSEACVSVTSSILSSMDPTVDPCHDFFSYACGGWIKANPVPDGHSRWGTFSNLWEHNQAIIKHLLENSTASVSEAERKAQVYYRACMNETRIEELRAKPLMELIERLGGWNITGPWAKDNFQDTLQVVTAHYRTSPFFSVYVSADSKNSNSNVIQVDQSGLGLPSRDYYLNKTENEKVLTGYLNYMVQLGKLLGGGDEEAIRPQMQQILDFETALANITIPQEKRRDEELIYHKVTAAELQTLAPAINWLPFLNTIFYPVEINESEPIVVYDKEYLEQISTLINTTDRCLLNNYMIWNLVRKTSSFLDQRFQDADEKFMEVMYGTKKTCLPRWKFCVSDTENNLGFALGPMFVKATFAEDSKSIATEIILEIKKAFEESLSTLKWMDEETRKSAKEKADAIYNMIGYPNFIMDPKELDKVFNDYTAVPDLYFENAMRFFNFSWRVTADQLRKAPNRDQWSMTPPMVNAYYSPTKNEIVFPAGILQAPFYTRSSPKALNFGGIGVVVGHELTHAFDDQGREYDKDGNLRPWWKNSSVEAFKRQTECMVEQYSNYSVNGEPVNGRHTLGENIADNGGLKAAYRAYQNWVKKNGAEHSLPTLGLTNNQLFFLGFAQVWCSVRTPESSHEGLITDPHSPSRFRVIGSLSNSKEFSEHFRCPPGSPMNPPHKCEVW
Procedure, shortened: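 Part of a panel of 167 enzyme assays; percent inhibition at a test concentration of 10 µM.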

Rattus norvegicus [9] = assay: Inhibition of DPP4 in Wistar rat plasma at 10 mg/kg, po after 24 hrs; type: functional, organism-based; design: dose 10 mg/kg; procedure, shortened: as §1
[10] = Cmax in rat at 10 mg/kg, po; type: ADME, organism-based; design: dose 10 mg/kg, route oral; details: in vivo; procedure, shortened: as §3
Mus musculus [11] = assay: Reduction in glucose AUC in C57BL/6J diet-induced obese mouse at 1 mg/kg, po pretreated 30 mins before glucose challenge measured after 120 mins by oral glucose tolerance test relative to control; type: functional; design: scale not given: the % may be the effect or the level left; procedure, shortened: as §4
Mus musculus [12] = assay: Reduction in glucose AUC in C57BL/6J diet-induced obese mouse at 3 mg/kg, po pretreated 30 mins before glucose challenge measured after 120 mins by oral glucose tolerance test relative to control; type: functional; design: scale not given: the % may be the effect or the level left; procedure, shortened: as §4
Homo sapiens [13] = species on record: Homo sapiens; assay: Selectivity for ratio of IC50 for human DPP4 to IC50 for human DPP2
[14] = Plasma clearance in rat at 5 mg/kg, iv or 10 mg/kg, po; type: ADME, organism-based; procedure, shortened: as §3
Homo sapiens [15] = species on record: Homo sapiens; assay: Selectivity for ratio of IC50 for human DPP4 to IC50 for human DPP8
Mus musculus [16] = assay: Reduction in glucose excursion in C57BL/6J lean mouse at 1 mg/kg, po pretreated 30 mins before glucose challenge measured after 120 mins by oral glucose tolerance test relative to control; type: functional; design: scale not given: the % may be the effect or the level left; procedure, shortened: as §2
Prolyl endopeptidase FAP = target: T2, Prolyl endopeptidase FAP (Homo sapiens, UniProt Q12884); assay: Inhibition of human FAP
T2 sequence (Q12884 whole entry): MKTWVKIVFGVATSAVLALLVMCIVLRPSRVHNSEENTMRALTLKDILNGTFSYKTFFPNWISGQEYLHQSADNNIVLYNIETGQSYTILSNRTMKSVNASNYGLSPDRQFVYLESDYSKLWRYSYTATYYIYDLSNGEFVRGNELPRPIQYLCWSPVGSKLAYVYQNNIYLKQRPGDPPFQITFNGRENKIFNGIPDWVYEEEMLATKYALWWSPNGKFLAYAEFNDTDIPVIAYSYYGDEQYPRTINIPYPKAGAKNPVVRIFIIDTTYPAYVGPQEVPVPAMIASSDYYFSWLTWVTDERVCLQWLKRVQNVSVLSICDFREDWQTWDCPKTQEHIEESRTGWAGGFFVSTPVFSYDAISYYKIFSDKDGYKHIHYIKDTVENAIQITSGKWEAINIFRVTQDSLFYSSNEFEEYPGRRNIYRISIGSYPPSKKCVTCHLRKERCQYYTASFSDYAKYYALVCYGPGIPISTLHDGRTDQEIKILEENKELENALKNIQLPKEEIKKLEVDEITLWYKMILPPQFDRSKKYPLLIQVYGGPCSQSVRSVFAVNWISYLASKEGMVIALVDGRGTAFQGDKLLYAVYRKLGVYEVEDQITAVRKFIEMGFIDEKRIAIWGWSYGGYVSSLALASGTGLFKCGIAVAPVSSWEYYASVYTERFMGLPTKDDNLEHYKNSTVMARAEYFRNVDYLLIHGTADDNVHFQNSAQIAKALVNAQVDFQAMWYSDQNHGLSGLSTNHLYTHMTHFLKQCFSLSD

Sequence of hERG (KCNH2) (Q12809 whole entry): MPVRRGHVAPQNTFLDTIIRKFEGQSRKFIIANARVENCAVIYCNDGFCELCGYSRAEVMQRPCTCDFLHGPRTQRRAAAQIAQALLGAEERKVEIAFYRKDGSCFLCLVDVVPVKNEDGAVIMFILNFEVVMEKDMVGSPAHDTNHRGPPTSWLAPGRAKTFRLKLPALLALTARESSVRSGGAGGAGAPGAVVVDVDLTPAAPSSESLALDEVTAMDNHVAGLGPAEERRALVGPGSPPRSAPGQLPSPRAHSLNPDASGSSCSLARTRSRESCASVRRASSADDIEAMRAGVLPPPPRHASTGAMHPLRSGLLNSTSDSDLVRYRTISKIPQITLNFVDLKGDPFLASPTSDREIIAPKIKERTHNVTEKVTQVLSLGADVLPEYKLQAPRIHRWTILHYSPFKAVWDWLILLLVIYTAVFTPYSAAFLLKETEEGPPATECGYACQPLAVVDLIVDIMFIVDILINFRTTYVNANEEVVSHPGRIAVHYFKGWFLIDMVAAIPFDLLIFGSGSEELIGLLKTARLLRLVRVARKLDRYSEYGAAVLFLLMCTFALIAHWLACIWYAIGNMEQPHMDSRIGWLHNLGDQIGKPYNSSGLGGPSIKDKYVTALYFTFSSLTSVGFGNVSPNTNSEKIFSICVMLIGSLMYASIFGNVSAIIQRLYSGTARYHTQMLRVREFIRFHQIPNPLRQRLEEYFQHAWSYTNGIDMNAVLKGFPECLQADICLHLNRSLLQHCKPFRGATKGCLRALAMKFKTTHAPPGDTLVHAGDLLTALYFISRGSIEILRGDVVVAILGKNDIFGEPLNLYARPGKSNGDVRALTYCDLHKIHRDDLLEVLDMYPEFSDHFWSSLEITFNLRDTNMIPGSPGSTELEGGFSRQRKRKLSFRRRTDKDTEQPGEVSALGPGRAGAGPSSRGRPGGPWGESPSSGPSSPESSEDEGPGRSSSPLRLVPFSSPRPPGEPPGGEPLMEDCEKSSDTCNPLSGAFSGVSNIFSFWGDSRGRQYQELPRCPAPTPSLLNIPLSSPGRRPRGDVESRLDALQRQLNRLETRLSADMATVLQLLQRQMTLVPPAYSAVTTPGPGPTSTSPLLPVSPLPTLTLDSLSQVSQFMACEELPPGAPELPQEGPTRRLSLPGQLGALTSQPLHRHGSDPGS

IC50 (Dipeptidyl peptidase 2): > 20 µM | Activity (Homo sapiens [1]): > 1300 | bioavailability [4]: 42% | half-life [5]: 4.8 h | inhibition [8]: 53% | Cmax [10]: 621 ng/mL | Activity (Homo sapiens [13]): > 1300 | clearance [14]: 22 mL/min/kg | Activity (Homo sapiens [15]): > 1300 | IC50 (Prolyl endopeptidase FAP): > 20 µM
Structure (SMILES): CC(C)(CC(=O)N[C@H]1C[C@@H]1c1cccc(Cl)c1)NCC(=O)N1C[C@@H](F)C[C@H]1C#N
inhibition at 10 µM (hERG (KCNH2)): 11% | inhibition in vivo at 10 mg/kg (Rattus norvegicus [2]): > 85% | Activity (Mus musculus [3]): Dose-dependent effect | Activity (Mus musculus [6]): 83% | Activity (Mus musculus [7]): 73% | Activity (Rattus norvegicus [9]): inactive | Activity (Mus musculus [11]): 72% | Activity (Mus musculus [12]): 98% | Activity (Mus musculus [16]): 50%
